According to ChEMBL document CHEMBL6153131, “Rational Design and Optimization of a Potent IDO1 Proteolysis Targeting Chimera (PROTAC)” (J Med Chem, 2025):
pKd: −log10 of the molar value. Active and inactive are the calls of the source. The rule behind the calls is not given here.

Experiments:
[1] = target: T1, Protein cereblon/Indoleamine 2,3-dioxygenase 1 (Homo sapiens, UniProt P14902+Q96SW2); assay: (§1) PROTAC activity at CRBN/N-terminal HiBiT-tagged IDO1 (unknown origin) transfected in human U87 cells assessed as induction of IDO1 degradation pretreated with IFN-gamma for 24 hrs followed by compound addition and measured after 24 hrs by Nano-Glo HiBiT assay; assay type: cell-based
Outline: (§2)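 U87 cells carrying HiBiT knocked in by CRISPR/Cas9 at the IDO1 N-terminus, treated for 24 h. Degradation read as loss of luminescence. DC50 fitted from the lowest concentration up to maximal degradation, excluding hook-effect points; triplicate mean ± SD.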
Target sequence in this assay (P14902 whole entry): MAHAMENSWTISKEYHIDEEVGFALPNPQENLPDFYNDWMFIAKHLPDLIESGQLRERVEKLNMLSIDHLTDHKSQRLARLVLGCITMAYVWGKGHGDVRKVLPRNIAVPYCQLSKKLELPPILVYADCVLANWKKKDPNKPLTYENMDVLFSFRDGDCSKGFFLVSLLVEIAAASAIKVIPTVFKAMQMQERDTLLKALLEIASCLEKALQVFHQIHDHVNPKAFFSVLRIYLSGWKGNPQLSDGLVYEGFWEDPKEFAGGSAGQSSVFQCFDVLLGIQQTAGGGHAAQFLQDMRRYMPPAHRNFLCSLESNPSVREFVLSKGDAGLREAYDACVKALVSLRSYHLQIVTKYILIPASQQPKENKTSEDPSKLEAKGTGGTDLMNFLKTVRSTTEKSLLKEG
Target sequence in this assay (Q96SW2 whole entry): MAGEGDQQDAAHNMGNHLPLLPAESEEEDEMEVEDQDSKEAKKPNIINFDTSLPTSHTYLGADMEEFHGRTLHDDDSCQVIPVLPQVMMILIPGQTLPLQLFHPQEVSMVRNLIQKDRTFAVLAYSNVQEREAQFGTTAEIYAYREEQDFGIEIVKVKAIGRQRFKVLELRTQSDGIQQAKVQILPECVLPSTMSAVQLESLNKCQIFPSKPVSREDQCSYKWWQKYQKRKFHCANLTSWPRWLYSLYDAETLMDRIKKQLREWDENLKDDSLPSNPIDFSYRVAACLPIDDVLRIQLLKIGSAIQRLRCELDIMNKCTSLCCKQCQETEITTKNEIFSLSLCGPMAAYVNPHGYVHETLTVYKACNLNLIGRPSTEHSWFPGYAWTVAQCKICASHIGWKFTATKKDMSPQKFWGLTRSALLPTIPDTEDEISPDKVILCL

[2] = target: T1, Protein cereblon/Indoleamine 2,3-dioxygenase 1; assay: as §1, with “degradation by measuring maximum efficacy” for “degradation”, “assay relative to control” for “assay”; assay type: cell-based; outline: as §2
Target sequence in this assay (P14902 whole entry, looked up): as the sequence (P14902 whole entry) above
Target sequence in this assay (Q96SW2 whole entry, looked up): as the sequence (Q96SW2 whole entry) above

[3] = target: T1, Protein cereblon/Indoleamine 2,3-dioxygenase 1; assay: PROTAC activity at CRBN/IDO1 in human U87 cells assessed as induction of IDO1 degradation by measuring remaining activity at 25 nM pretreated with IFN-gamma for 24 hrs followed by compound addition and measured after 24 hrs by Western blotting analysis (reference value: 100%); assay type: cell-based
Target sequence in this assay (P14902 whole entry, looked up): as the sequence (P14902 whole entry) above
Target sequence in this assay (Q96SW2 whole entry, looked up): as the sequence (Q96SW2 whole entry) above

[4] = target: T1, Protein cereblon/Indoleamine 2,3-dioxygenase 1; assay: PROTAC activity at CRBN/IDO1 in human U87 cells assessed as induction of IDO1 degradation by measuring remaining activity at 50 nM pretreated with IFN-gamma for 24 hrs followed by compound addition and measured after 24 hrs by Western blotting analysis (reference value: 100%); assay type: cell-based
Target sequence in this assay (P14902 whole entry, looked up): as the sequence (P14902 whole entry) above
Target sequence in this assay (Q96SW2 whole entry, looked up): as the sequence (Q96SW2 whole entry) above

[5] = target: T1, Protein cereblon/Indoleamine 2,3-dioxygenase 1; assay: PROTAC activity at CRBN/IDO1 in human U87 cells assessed as induction of IDO1 degradation by measuring remaining activity at 100 nM pretreated with IFN-gamma for 24 hrs followed by compound addition and measured after 24 hrs by Western blotting analysis (reference value: 100%); assay type: cell-based
Target sequence in this assay (P14902 whole entry, looked up): as the sequence (P14902 whole entry) above
Target sequence in this assay (Q96SW2 whole entry, looked up): as the sequence (Q96SW2 whole entry) above

[6] = target: T1, Protein cereblon/Indoleamine 2,3-dioxygenase 1; assay: PROTAC activity at CRBN/IDO1 in human PDX-6 cells assessed as induction of IDO1 degradation at 100 nM pretreated with IFN-gamma for 24 hrs followed by compound addition and measured after 24 hrs by Western blotting analysis; assay type: cell-based
Target sequence in this assay (P14902 whole entry, looked up): as the sequence (P14902 whole entry) above
Target sequence in this assay (Q96SW2 whole entry, looked up): as the sequence (Q96SW2 whole entry) above

[7] = target: T1, Protein cereblon/Indoleamine 2,3-dioxygenase 1; assay: PROTAC activity at CRBN/IDO1 in human PDX-38 cells assessed as induction of IDO1 degradation at 100 nM pretreated with IFN-gamma for 24 hrs followed by compound addition and measured after 24 hrs by Western blotting analysis; assay type: cell-based
Target sequence in this assay (P14902 whole entry, looked up): as the sequence (P14902 whole entry) above
Target sequence in this assay (Q96SW2 whole entry, looked up): as the sequence (Q96SW2 whole entry) above

[8] = target: T1, Protein cereblon/Indoleamine 2,3-dioxygenase 1; assay: PROTAC activity at CRBN/IDO1 in human U87 cells overexpressing GFP-fused IDO1 assessed as induction of IDO1 degradation at 100 nM pretreated with IFN-gamma for 24 hrs followed by compound addition and measured after 24 hrs by Western blotting analysis; assay type: cell-based
[9] = target: T1, Protein cereblon/Indoleamine 2,3-dioxygenase 1; assay: PROTAC activity at CRBN/IDO1 in human PC-3 cells assessed as induction of IDO1 degradation at 100 nM pretreated with IFN-gamma for 24 hrs followed by compound addition and measured after 24 hrs by Western blotting analysis; assay type: cell-based
[10] = target: T1, Protein cereblon/Indoleamine 2,3-dioxygenase 1; assay: PROTAC activity at CRBN/IDO1 in human KNS-42 cells assessed as induction of IDO1 degradation at 100 nM pretreated with IFN-gamma for 24 hrs followed by compound addition and measured after 24 hrs by Western blotting analysis; assay type: cell-based
[11] = target: T1, Protein cereblon/Indoleamine 2,3-dioxygenase 1; assay: PROTAC activity at CRBN/IDO1 in human MDA-MB-231 cells assessed as induction of IDO1 degradation at 100 nM pretreated with IFN-gamma for 24 hrs followed by compound addition and measured after 24 hrs by Western blotting analysis; assay type: cell-based
[12] = target: T1, Protein cereblon/Indoleamine 2,3-dioxygenase 1; assay: PROTAC activity at CRBN/IDO1 in human SW1990 cells assessed as induction of IDO1 degradation at 100 nM pretreated with IFN-gamma for 24 hrs followed by compound addition and measured after 24 hrs by Western blotting analysis; assay type: cell-based
[13] = target: T1, Protein cereblon/Indoleamine 2,3-dioxygenase 1; assay: PROTAC activity at CRBN/IDO1 in human SK-OV-3 cells assessed as induction of IDO1 degradation at 100 nM pretreated with IFN-gamma for 24 hrs followed by compound addition and measured after 24 hrs by Western blotting analysis; assay type: cell-based
Protein cereblon = Protein cereblon (Homo sapiens, UniProt Q96SW2); assay: Binding affinity to CRBN (unknown origin) assessed as dissociation constant by Biolayer Interferometry assay
[14] = target: T1, Protein cereblon/Indoleamine 2,3-dioxygenase 1; assay: PROTAC activity at CRBN/IDO1 in human U87 cells assessed as induction of IDO1 degradation by measuring remaining activity at 0.001 uM pretreated with IFN-gamma for 24 hrs followed by compound addition and measured after 24 hrs by Western blotting analysis (reference value: 100%); assay type: cell-based
Outline: (§3)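 U87 cells given an extended dose range of PROTAC for 24 h, then Western blot for IDO1. IFNγ-induced IDO1 levels normalised to untreated samples. n = 3 independent experiments; mean ± SEM.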

[15] = target: T1, Protein cereblon/Indoleamine 2,3-dioxygenase 1; assay: PROTAC activity at CRBN/IDO1 in human U87 cells assessed as induction of IDO1 degradation by measuring remaining activity at 0.003 uM incubated for 24 hrs by Western blotting analysis (reference value: 100%); assay type: cell-based
[16] = target: T1, Protein cereblon/Indoleamine 2,3-dioxygenase 1; assay: PROTAC activity at CRBN/IDO1 in human U87 cells assessed as induction of IDO1 degradation by measuring remaining activity at 0.01 uM pretreated with IFN-gamma for 24 hrs followed by compound addition and measured after 24 hrs by Western blotting analysis (reference value: 100%); assay type: cell-based; outline: as §3
[17] = target: T1, Protein cereblon/Indoleamine 2,3-dioxygenase 1; assay: PROTAC activity at CRBN/IDO1 in human U87 cells assessed as induction of IDO1 degradation by measuring remaining activity at 0.03 uM pretreated with IFN-gamma for 24 hrs followed by compound addition and measured after 24 hrs by Western blotting analysis (reference value: 100%); assay type: cell-based; outline: as §3
[18] = target: T1, Protein cereblon/Indoleamine 2,3-dioxygenase 1; assay: PROTAC activity at CRBN/IDO1 in human U87 cells assessed as induction of IDO1 degradation by measuring remaining activity at 0.1 uM pretreated with IFN-gamma for 24 hrs followed by compound addition and measured after 24 hrs by Western blotting analysis (reference value: 100%); assay type: cell-based; outline: as §3
[19] = target: T1, Protein cereblon/Indoleamine 2,3-dioxygenase 1; assay: PROTAC activity at CRBN/IDO1 in human U87 cells assessed as induction of IDO1 degradation by measuring remaining activity at 0.3 uM pretreated with IFN-gamma for 24 hrs followed by compound addition and measured after 24 hrs by Western blotting analysis (reference value: 100%); assay type: cell-based; outline: as §3
[20] = target: T1, Protein cereblon/Indoleamine 2,3-dioxygenase 1; assay: PROTAC activity at CRBN/IDO1 in human U87 cells assessed as induction of IDO1 degradation by measuring remaining activity at 1 uM pretreated with IFN-gamma for 24 hrs followed by compound addition and measured after 24 hrs by Western blotting analysis (reference value: 100%); assay type: cell-based; outline: as §3
[21] = target: T1, Protein cereblon/Indoleamine 2,3-dioxygenase 1; assay: PROTAC activity at CRBN/IDO1 in human U87 cells assessed as induction of IDO1 degradation by measuring remaining activity at 3 uM pretreated with IFN-gamma for 24 hrs followed by compound addition and measured after 24 hrs by Western blotting analysis (reference value: 100%); assay type: cell-based; outline: as §3
[22] = target: T1, Protein cereblon/Indoleamine 2,3-dioxygenase 1; assay: PROTAC activity at CRBN/IDO1 in human U87 cells assessed as induction of IDO1 degradation by measuring remaining activity at 10 uM pretreated with IFN-gamma for 24 hrs followed by compound addition and measured after 24 hrs by Western blotting analysis (reference value: 100%); assay type: cell-based; outline: as §3
[23] = target: T1, Protein cereblon/Indoleamine 2,3-dioxygenase 1; assay: PROTAC activity at CRBN/IDO1 in human U87 cells assessed as induction of IDO1 degradation by measuring maximum efficacy at 300 nM pretreated with IFN-gamma for 24 hrs followed by compound addition and measured after 24 hrs by Western blotting analysis relative to control; assay type: cell-based
Outline: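 IDO1 in U87 cells induced with 50 ng/mL human IFN-γ, then compound given across an extended dose range for 24 h. IDO1 and GAPDH read by Western blot; IDO1 levels normalized to untreated; DC50 from n = 3 independent experiments.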

U-87MG ATCC [24] = assay: Inhibition of kynurenine production in human U87 cells […] and measured after 24 hrs by Ehrlich's reagent based analysis; assay type: functional, cell-based; conditions: dose 0.001-10 µM
Outline: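 U87 cells plated, then 24 h later given compound with 50 ng/mL IFN-γ for a total of 24 h. Supernatant kynurenine measured with Ehrlich's reagent; cells without IFN-γ as control; mean ± SEM, Tukey's test.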

Kelly [25] = assay: Downregulation of ADO protein level in human Kelly cells at 1 uM incubated for 24 hrs by proteomics analysis; assay type: functional, cell-based
Kelly [26] = assay: Downregulation of EPHX2 protein level in human Kelly cells at 1 uM incubated for 24 hrs by proteomics analysis; assay type: functional, cell-based
Kelly [27] = assay: Downregulation of CDK8 protein level in human Kelly cells at 1 uM incubated for 24 hrs by proteomics analysis; assay type: functional, cell-based
Kelly [28] = assay: Downregulation of SALL4 protein level in human Kelly cells at 1 uM incubated for 24 hrs by proteomics analysis; assay type: functional, cell-based
[29] = target: Indoleamine 2,3-dioxygenase 1 (Homo sapiens) (UniProt P14902); assay: Binding affinity to 6His-tagged recombinant IDO1 (unknown origin) assessed as binary complex formation by measuring half life by Biolayer Interferometry assay
[30] = target: T1, Protein cereblon/Indoleamine 2,3-dioxygenase 1; assay: Binding affinity to CRBN/6His-tagged recombinant IDO1 (unknown origin) assessed as ternary complex formation by measuring half life by Biolayer Interferometry assay; assay type: protein assay
U-87MG ATCC [31] = assay: Inhibition of kynurenine production in human U87 cells at 25 nM pretreated with IFN-gamma for 24 hrs followed by compound addition and measured after 24 hrs by Ehrlich's reagent based analysis; assay type: functional, cell-based

Sequence of Protein cereblon (Q96SW2 whole entry): as above
Sequence of Indoleamine 2,3-dioxygenase 1 (Homo sapiens) (P14902 whole entry, looked up): as the sequence (P14902 whole entry) above

## C[C@@H](C(=O)Nc1cccc(OC2CCN(C(=O)CN3CCC(N4CCN(c5ccc6c(c5)C(=O)N(C5CCC(=O)N(C)C5=O)C6=O)CC4)CC3)CC2)c1)[C@H]1CC[C@@H](c2ccnc3ccc(F)cc32)CC1 (stereo partly specified)
[1]
  DC50: > 10000 nM
[2]
  Emax: < 10%
[3]
  Activity: 99%
[4]
  Activity: 125%
[5]
  Activity: 162%
[6]
  Activity: inactive
[7]
  Activity: inactive
[8]
  Activity: inactive
[9]
  Activity: inactive
[10]
  Activity: inactive
[11]
  Activity: inactive
[12]
  Activity: inactive
[13]
  Activity: inactive

## C[C@@H](C(=O)Nc1ccc(OC2CCN(C(=O)CCOCCOCCNc3cccc4c3C(=O)N(C3CCC(=O)NC3=O)C4=O)CC2)cc1)[C@H]1CC[C@@H](c2ccnc3ccc(F)cc32)CC1 (stereo partly specified)
[1]
  DC50: 430 nM
[2]
  Emax: 79%
Protein cereblon
  pKd: 6.54

## C[C@@H](C(=O)Nc1cccc(OC2CCN(C(=O)CN3CCC(CN4CCN(c5ccc6c(c5)C(=O)N(C5CCC(=O)NC5=O)C6=O)CC4)CC3)CC2)c1)[C@H]1CC[C@@H](c2ccnc3ccc(F)cc32)CC1 (stereo partly specified)
[1]
  DC50: 20 nM
[2]
  Emax: 67%
[14]
  Activity: 93%
[15]
  Activity: 88%
[16]
  Activity: 84%
[17]
  Activity: 71%
[18]
  Activity: 47%
[19]
  Activity: 32%
[20]
  Activity: 37%
[21]
  Activity: 57%
[22]
  Activity: 93%
[23]
  Emax: 68%
U-87MG ATCC [24]
  inhibition: Dose-dependent-effect
Kelly [25]
  Activity: Active
Kelly [26]
  Activity: Active
Kelly [27]
  Activity: Active
Kelly [28]
  Activity: Active
[29]
  T1/2: 0.883 min
[30]
  T1/2: 4.27 min

## C[C@@H](C(=O)Nc1ccc(Cl)cc1)[C@H]1CC[C@@H](c2ccnc3ccc(F)cc32)CC1
U-87MG ATCC [31]
  inhibition: Active
